pIC50, pKi: −log10 of the molar value.
How the values were obtained:
Vero [1] = assay: In vitro cytotoxicity against Plasmodium falciparum infected vero cell line.; type: functional, cell-based; conditions: Chlorocebus sabaeus
Method in brief: (§1)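 Cytotoxicity (IC50, μM) run against three mammalian lines: Vero (African green monkey kidney fibroblasts), KB (human epidermoid carcinoma) and BC (human breast cancer). Testing followed the Skehan et al. protocol.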

[2] = biological target: Bifunctional dihydrofolate reductase-thymidylate synthase (Plasmodium falciparum K1, UniProt P13922); assay: Binding affinity towards wild-type dihydrofolate reductase of Plasmodium falciparum.
Chain of Bifunctional dihydrofolate reductase-thymidylate synthase (Plasmodium falciparum K1, UniProt P13922) (P13922 whole entry): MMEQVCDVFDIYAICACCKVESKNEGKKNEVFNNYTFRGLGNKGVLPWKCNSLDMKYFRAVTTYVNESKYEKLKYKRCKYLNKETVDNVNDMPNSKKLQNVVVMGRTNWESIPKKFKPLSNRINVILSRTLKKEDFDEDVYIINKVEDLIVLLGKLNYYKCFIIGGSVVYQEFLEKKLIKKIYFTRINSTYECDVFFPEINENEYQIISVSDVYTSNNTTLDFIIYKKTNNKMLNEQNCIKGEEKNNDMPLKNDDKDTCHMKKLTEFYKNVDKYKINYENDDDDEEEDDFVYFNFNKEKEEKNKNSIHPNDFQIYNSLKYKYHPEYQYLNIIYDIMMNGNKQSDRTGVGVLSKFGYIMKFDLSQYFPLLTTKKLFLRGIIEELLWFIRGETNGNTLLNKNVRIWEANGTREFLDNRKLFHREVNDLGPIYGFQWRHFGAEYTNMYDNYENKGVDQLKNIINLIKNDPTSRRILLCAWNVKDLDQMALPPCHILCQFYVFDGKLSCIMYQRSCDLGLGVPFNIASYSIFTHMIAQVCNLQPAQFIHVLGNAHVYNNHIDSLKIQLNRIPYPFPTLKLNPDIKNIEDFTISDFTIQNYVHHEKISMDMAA

BC [3] = assay: Relative antiplasmodial activity to cytotoxicity in Plasmodium falciparum Csl-2 infected BC cells; type: functional
Vero [4] = assay: Relative antiplasmodial activity to cytotoxicity in Plasmodium falciparum TM4/8.2 infected Vero cells; type: functional
Vero [5] = assay: Relative antiplasmodial activity to cytotoxicity in Plasmodium falciparum Csl-2 infected Vero cells; type: functional
Vero [6] = assay: Relative antiplasmodial activity to cytotoxicity in Plasmodium falciparum V1/S infected Vero cells; type: functional
[7] = system: Bifunctional dihydrofolate reductase-thymidylate synthase (Plasmodium falciparum K1), P13922 [UNDEFINED MUTATION]; assay: Ratio of binding affinity for mutant (N51I+C59R+S108N+I164L) to that of wild type dihydrofolate reductase
Chain of Bifunctional dihydrofolate reductase-thymidylate synthase (Plasmodium falciparum K1), P13922 [UNDEFINED MUTATION] (P13922 whole entry, looked up, stated change not applied): as the sequence (P13922 whole entry) above
Method in brief: (§2)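 Each ratio is Ki for the mutant PfDHFR divided by Ki for wild-type PfDHFR. The recombinant enzymes were expressed in E. coli BL21(DE3)pLysS and purified on methotrexate-Sepharose. Ki was derived assuming inhibitors compete with substrate binding.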

[8] = biological target: Bifunctional dihydrofolate reductase-thymidylate synthase (Plasmodium falciparum K1, UniProt P13922, C59R/I164L/S108N); assay: Binding affinity towards mutant dihydrofolate reductase (C59R+S108N+I164L DHFR) of Plasmodium falciparum
Chain of Bifunctional dihydrofolate reductase-thymidylate synthase (Plasmodium falciparum K1, UniProt P13922, C59R/I164L/S108N) (P13922 whole entry, looked up, stated change not applied): as the sequence (P13922 whole entry) above

KB [9] = assay: Relative antiplasmodial activity to cytotoxicity in Plasmodium falciparum TM4/8.2 infected KB cells; type: functional
KB [10] = assay: Relative antiplasmodial activity to cytotoxicity in Plasmodium falciparum Csl-2 infected KB cells; type: functional
[11] = biological target: Bifunctional dihydrofolate reductase-thymidylate synthase (Plasmodium falciparum K1) (UniProt P13922); assay: Ratio of binding affinity for mutant (N51I+C59R+S108N) to that of wild type dihydrofolate reductase; method in brief: as §2
Chain of Bifunctional dihydrofolate reductase-thymidylate synthase (Plasmodium falciparum K1) (P13922 whole entry, looked up): as the sequence (P13922 whole entry) above

BC [12] = assay: Relative antiplasmodial activity to cytotoxicity in Plasmodium falciparum TM4/8.2 infected BC cells; type: functional
[13] = biological target: Bifunctional dihydrofolate reductase-thymidylate synthase (Plasmodium falciparum K1, UniProt P13922, C59R/N51I/S108N); assay: Binding affinity towards mutant dihydrofolate reductase (N51I+C59R+S108N DHFR) of Plasmodium falciparum
Chain of Bifunctional dihydrofolate reductase-thymidylate synthase (Plasmodium falciparum K1, UniProt P13922, C59R/N51I/S108N) (P13922 whole entry, looked up, stated change not applied): as the sequence (P13922 whole entry) above

KB [14] = assay: Relative antiplasmodial activity to cytotoxicity in Plasmodium falciparum V1/S infected KB cells; type: functional
[15] = system: Bifunctional dihydrofolate reductase-thymidylate synthase (Plasmodium falciparum K1), P13922 [UNDEFINED MUTATION]; assay: Ratio of binding affinity for mutant (C59R+S108N+I164L) to that of wild type dihydrofolate reductase; method in brief: as §2
BC [16] = assay: In vitro cytotoxicity against BC cell line.; conditions: Homo sapiens
[17] = biological target: Bifunctional dihydrofolate reductase-thymidylate synthase (Plasmodium falciparum K1, UniProt P13922, C59R/I164L/N51I/S108N); assay: Binding affinity towards mutant dihydrofolate reductase (N51I+C59R+S108N+I164L DHFR) of Plasmodium falciparum
Chain of Bifunctional dihydrofolate reductase-thymidylate synthase (Plasmodium falciparum K1, UniProt P13922, C59R/I164L/N51I/S108N) (P13922 whole entry, looked up, stated change not applied): as the sequence (P13922 whole entry) above

KB [18] = assay: In vitro cytotoxicity against Plasmodium falciparum infected KB cell line; type: functional, cell-based; conditions: Homo sapiens; method in brief: as §1
[19] = system: Bifunctional dihydrofolate reductase-thymidylate synthase (Plasmodium falciparum K1), P13922 [UNDEFINED MUTATION]; assay: Ratio of binding affinity for mutant (A16V+S108T) to that of wild type dihydrofolate reductase; method in brief: as §2
[20] = biological target: Bifunctional dihydrofolate reductase-thymidylate synthase (Plasmodium falciparum K1, UniProt P13922, A16V/S108T); assay: Binding affinity towards mutant dihydrofolate reductase (A16V+S108T DHFR) of Plasmodium falciparum.
Chain of Bifunctional dihydrofolate reductase-thymidylate synthase (Plasmodium falciparum K1, UniProt P13922, A16V/S108T) (P13922 whole entry, looked up, stated change not applied): as the sequence (P13922 whole entry) above

Row | Compound | pIC50 (Vero [1]) | pKi [2] | Safety ratio (BC [3]) | Safety ratio (Vero [4]) | Safety ratio (Vero [5]) | Safety ratio (Vero [6]) | Ratio [7] | pKi [8] | Safety ratio (KB [9]) | Safety ratio (KB [10]) | Ratio [11] | Safety ratio (BC [12]) | pKi [13] | Safety ratio (KB [14]) | Ratio [15] | pIC50 (BC [16]) | pKi [17] | pIC50 (KB [18]) | Ratio [19] | pKi [20]
1 | Nc1nc(N)c(-c2cccc(Cl)c2)c(CCCc2ccccc2)n1 | 5.68 | 8.92 | 0.4 | 3.1 | 0.6 | 0.4 | 1.7 | 8.66 | 2.4 | 0.4 | 1.7 | 2.4 | 8.70 | 0.3 | 1.8 | 5.80 | 8.70 | 5.80 | – | –
2 | CC1(C)N=C(N)N=C(N)N1c1ccc(Cl)cc1 [CYCLOGUANIL] | < 4.30 | 8.82 | >1.3 | >1250 | > 1.3 | – | 280 | 6.55 | 1025 | 1.1 | 20.9 | >1250 | 7.50 | <0.4 | 190 | < 4.30 | 6.38 | 4.39 | 876 | –
3 | NC1=NC(c2ccccc2)N(c2cccc(Cl)c2)C(N)=N1 (stereo unspecified) | 3.60 | 7.93 | 672 | 446 | 1000 | 312 | 84.1 | 6.66 | 155 | 348 | 9.5 | 300 | 6.95 | 109 | 18.5 | 3.77 | 6.01 | 4.06 | 0.9 | 7.98
